From ChEMBL document CHEMBL1139049, “Highly potent 3-pyrroline mechanism-based inhibitors of bovine plasma amine oxidase and mass spectrometric confirmation of cofactor derivatization” (Bioorg Med Chem, 2007)
The source made the active and inactive calls. The rule behind the calls is not given here.

What was measured:
Bos taurus [1] = species on record: Bos taurus; test: Ratio of kinact to Ki for BPAO
Outline: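 Inactivation of ~1 μM BPAO by varying inhibitor concentrations, at 30 °C in 50 mM sodium phosphate, pH 7.2. Residual activity in time aliquots was read by benzylamine oxidation (benzaldehyde, 250 nm). Log activity versus time gave pseudo-first-order rates, and kinact and Ki were obtained from Kitz–Wilson plots.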

[2] = (§1) Inhibition of BPAO after 20 mins by benzylamine assay; set-up: species or system Bos taurus
Outline: (§2)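 Bovine plasma amine oxidase (~1 μM) preincubated with varying inhibitor concentrations at 30 °C in 50 mM sodium phosphate, pH 7.2. Aliquots taken over time were assayed for residual activity by the benzylamine assay, with benzaldehyde formation followed at 250 nm. The value is the concentration giving 50% inactivation at a fixed 20 min.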

Bos taurus [3] = species on record: Bos taurus; test: Inhibition of BPAO assessed as redox cycling activity by NBT assay
Outline: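 BPAO was inactivated by preincubation with inhibitor in 50 mM sodium phosphate, pH 7.2. The inactivated preparations were then tested for TPQ cofactor redox cycling by the standard sodium glycinate nitroblue tetrazolium staining assay.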

Bos taurus [4] = species on record: Bos taurus; test: as §1; outline: as §2

Row | SMILES | Ratio (Bos taurus [1]) [mM⁻¹ min⁻¹] | IC50 [2] [µM] | Activity (Bos taurus [3]) | Ki [2] [µM] | Kinact (Bos taurus [4]) [min⁻¹]
1 | C1=C(c2cccnc2)CNC1 | 24 | 1.5 |  |  | 
2 | C1=C(c2nccc3ccccc23)CNC1 | 40 | 0.86 | Active |  | 
3 | C1=C(c2ccncc2)CNC1 | 1.2 | 50 | Active | 76 | 0.091
4 | C[n+]1cccc(C2=CCNC2)c1 |  | 500 |  |  | 
5 | C1=C(c2ccc3ccccc3n2)CNC1 | 13 | 2.7 |  |  | 

Continued, values first:

Row | Ratio (Bos taurus [1]) [mM⁻¹ min⁻¹] | IC50 [2] [µM] | Activity (Bos taurus [3]) | Ki [2] [µM] | Kinact (Bos taurus [4]) [min⁻¹] | SMILES
6 | 65 | 0.75 |  |  |  | C1=C(c2ccccn2)CNC1
7 | 6 | 6.1 | Active |  |  | Fc1c(F)c(F)c(C2=CCNC2)c(F)c1F
8 |  | > 1000 |  |  |  | C[n+]1ccc(C2=CCNC2)cc1
